Data taken from ChEMBL document CHEMBL2086320, “New synthetic inhibitors of fatty acid synthase with anticancer activity” (J Med Chem, 2012).
Calls of active or inactive are those of the source. No cut-off for these calls is given here.

Assays:
SK-BR-3 = assay: Cytotoxicity against human SKBR3 cells after 48 hrs by MTT assay; type: functional, cell-based; conditions: SK-BR-3, 48 h
In short: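 MTT colorimetric assay: cells seeded at 5 or 7 x 10³ cells/well, attached overnight, then given fresh medium with a range of compound concentrations for 48 h at 37 °C, 5% CO2. MTT added for 3 h, formazan dissolved in DMSO, absorbance read at 570 or 540 nm. IC50 as mean±SEM from at least two independent experiments in duplicate or triplicate.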

[1] = target: Fatty acid synthase (Homo sapiens) (UniProt P49327); assay: Inhibition of FASN in human SK-BR-3 cells assessed as oxidation of NADPH at 23 uM after 24 hrs by Spectrophotometric analysis relative to control; type: cell-based
[2] = target: Fatty acid synthase (Homo sapiens) (UniProt P49327); assay: Inhibition of FASN in human SK-BR-3 cells assessed as oxidation of NADPH at 41 uM after 24 hrs by Spectrophotometric analysis relative to control; type: cell-based
[3] = target: Fatty acid synthase (Homo sapiens) (UniProt P49327); assay: Inhibition of FASN in human SK-BR-3 cells assessed as oxidation of NADPH at 42 uM after 24 hrs by Spectrophotometric analysis relative to control; type: cell-based
[4] = target: Fatty acid synthase (Homo sapiens) (UniProt P49327); assay: Inhibition of FASN in human SK-BR-3 cells assessed as oxidation of NADPH at 26 uM after 24 hrs by Spectrophotometric analysis relative to control; type: cell-based
[5] = target: Fatty acid synthase (Homo sapiens) (UniProt P49327); assay: Inhibition of FASN in human SK-BR-3 cells assessed as oxidation of NADPH at 31 uM after 24 hrs by Spectrophotometric analysis relative to control; type: cell-based
[6] = target: Fatty acid synthase (Homo sapiens) (UniProt P49327); assay: Inhibition of FASN in human SK-BR-3 cells assessed as oxidation of NADPH at 76 uM after 24 hrs by Spectrophotometric analysis relative to control; type: cell-based
[7] = target: Fatty acid synthase (Homo sapiens) (UniProt P49327); assay: Inhibition of FASN in human SK-BR-3 cells assessed as oxidation of NADPH at 78 uM after 24 hrs by Spectrophotometric analysis relative to control; type: cell-based
[8] = target: Fatty acid synthase (Homo sapiens) (UniProt P49327); assay: Inhibition of FASN in human SK-BR-3 cells assessed as oxidation of NADPH at 17 uM after 24 hrs by Spectrophotometric analysis relative to control; type: cell-based
[9] = target: Fatty acid synthase (Homo sapiens) (UniProt P49327); assay: Inhibition of FASN in human SK-BR-3 cells assessed as oxidation of NADPH at 5 uM after 24 hrs by Spectrophotometric analysis relative to control; type: cell-based
[10] = target: Fatty acid synthase (Homo sapiens) (UniProt P49327); assay: Inhibition of FASN in human SK-BR-3 cells assessed as oxidation of NADPH at 28 uM after 24 hrs by Spectrophotometric analysis relative to control; type: cell-based
[11] = target: Fatty acid synthase (Homo sapiens) (UniProt P49327); assay: Inhibition of FASN in human SK-BR-3 cells assessed as oxidation of NADPH at 25 uM after 24 hrs by Spectrophotometric analysis relative to control; type: cell-based
[12] = target: Fatty acid synthase (Homo sapiens) (UniProt P49327); assay: Inhibition of FASN in human SK-BR-3 cells assessed as oxidation of NADPH at 36 uM after 24 hrs by Spectrophotometric analysis relative to control; type: cell-based
[13] = target: Receptor tyrosine-protein kinase erbB-2 (Homo sapiens) (UniProt P04626); assay: Inhibition of HER2 phosphorylation in human SK-BR-3 cells after 6 hrs by Western blot analysis; type: cell-based; conditions: concentration not given here
In short: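 SK-Br3 cells treated for 6, 12 or 24 h, harvested with trypsin-EDTA, lysed in Tris-HCl pH 7.5/EDTA/NaCl/PMSF buffer at 4 °C. Equal protein run on 3-8% SDS-PAGE and transferred to nitrocellulose. Membranes probed overnight at 4 °C with anti-phospho-HER2 mouse monoclonal, then peroxidase secondary and chemiluminescence. Re-probed for β-actin as loading control. Gels are representative of at least two independent experiments.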

[14] = target: Fatty acid synthase (Homo sapiens) (UniProt P49327); assay: Inhibition of FASN in human SK-BR-3 cells assessed as oxidation of NADPH at 47 uM after 24 hrs by Spectrophotometric analysis relative to control; type: cell-based
[15] = target: Fatty acid synthase (Homo sapiens) (UniProt P49327); assay: Inhibition of FASN in human SK-BR-3 cells assessed as oxidation of NADPH at 22 uM after 24 hrs by Spectrophotometric analysis relative to control; type: cell-based
[16] = target: Fatty acid synthase (Homo sapiens) (UniProt P49327); assay: Inhibition of FASN in human SK-BR-3 cells assessed as oxidation of NADPH at 39 uM after 24 hrs by Spectrophotometric analysis relative to control; type: cell-based
[17] = target: Fatty acid synthase (Homo sapiens) (UniProt P49327); assay: Inhibition of FASN in human SK-BR-3 cells assessed as oxidation of NADPH at 8 uM after 24 hrs by Spectrophotometric analysis relative to control; type: cell-based

Fatty acid synthase (Homo sapiens), sequence (P49327 whole entry, looked up): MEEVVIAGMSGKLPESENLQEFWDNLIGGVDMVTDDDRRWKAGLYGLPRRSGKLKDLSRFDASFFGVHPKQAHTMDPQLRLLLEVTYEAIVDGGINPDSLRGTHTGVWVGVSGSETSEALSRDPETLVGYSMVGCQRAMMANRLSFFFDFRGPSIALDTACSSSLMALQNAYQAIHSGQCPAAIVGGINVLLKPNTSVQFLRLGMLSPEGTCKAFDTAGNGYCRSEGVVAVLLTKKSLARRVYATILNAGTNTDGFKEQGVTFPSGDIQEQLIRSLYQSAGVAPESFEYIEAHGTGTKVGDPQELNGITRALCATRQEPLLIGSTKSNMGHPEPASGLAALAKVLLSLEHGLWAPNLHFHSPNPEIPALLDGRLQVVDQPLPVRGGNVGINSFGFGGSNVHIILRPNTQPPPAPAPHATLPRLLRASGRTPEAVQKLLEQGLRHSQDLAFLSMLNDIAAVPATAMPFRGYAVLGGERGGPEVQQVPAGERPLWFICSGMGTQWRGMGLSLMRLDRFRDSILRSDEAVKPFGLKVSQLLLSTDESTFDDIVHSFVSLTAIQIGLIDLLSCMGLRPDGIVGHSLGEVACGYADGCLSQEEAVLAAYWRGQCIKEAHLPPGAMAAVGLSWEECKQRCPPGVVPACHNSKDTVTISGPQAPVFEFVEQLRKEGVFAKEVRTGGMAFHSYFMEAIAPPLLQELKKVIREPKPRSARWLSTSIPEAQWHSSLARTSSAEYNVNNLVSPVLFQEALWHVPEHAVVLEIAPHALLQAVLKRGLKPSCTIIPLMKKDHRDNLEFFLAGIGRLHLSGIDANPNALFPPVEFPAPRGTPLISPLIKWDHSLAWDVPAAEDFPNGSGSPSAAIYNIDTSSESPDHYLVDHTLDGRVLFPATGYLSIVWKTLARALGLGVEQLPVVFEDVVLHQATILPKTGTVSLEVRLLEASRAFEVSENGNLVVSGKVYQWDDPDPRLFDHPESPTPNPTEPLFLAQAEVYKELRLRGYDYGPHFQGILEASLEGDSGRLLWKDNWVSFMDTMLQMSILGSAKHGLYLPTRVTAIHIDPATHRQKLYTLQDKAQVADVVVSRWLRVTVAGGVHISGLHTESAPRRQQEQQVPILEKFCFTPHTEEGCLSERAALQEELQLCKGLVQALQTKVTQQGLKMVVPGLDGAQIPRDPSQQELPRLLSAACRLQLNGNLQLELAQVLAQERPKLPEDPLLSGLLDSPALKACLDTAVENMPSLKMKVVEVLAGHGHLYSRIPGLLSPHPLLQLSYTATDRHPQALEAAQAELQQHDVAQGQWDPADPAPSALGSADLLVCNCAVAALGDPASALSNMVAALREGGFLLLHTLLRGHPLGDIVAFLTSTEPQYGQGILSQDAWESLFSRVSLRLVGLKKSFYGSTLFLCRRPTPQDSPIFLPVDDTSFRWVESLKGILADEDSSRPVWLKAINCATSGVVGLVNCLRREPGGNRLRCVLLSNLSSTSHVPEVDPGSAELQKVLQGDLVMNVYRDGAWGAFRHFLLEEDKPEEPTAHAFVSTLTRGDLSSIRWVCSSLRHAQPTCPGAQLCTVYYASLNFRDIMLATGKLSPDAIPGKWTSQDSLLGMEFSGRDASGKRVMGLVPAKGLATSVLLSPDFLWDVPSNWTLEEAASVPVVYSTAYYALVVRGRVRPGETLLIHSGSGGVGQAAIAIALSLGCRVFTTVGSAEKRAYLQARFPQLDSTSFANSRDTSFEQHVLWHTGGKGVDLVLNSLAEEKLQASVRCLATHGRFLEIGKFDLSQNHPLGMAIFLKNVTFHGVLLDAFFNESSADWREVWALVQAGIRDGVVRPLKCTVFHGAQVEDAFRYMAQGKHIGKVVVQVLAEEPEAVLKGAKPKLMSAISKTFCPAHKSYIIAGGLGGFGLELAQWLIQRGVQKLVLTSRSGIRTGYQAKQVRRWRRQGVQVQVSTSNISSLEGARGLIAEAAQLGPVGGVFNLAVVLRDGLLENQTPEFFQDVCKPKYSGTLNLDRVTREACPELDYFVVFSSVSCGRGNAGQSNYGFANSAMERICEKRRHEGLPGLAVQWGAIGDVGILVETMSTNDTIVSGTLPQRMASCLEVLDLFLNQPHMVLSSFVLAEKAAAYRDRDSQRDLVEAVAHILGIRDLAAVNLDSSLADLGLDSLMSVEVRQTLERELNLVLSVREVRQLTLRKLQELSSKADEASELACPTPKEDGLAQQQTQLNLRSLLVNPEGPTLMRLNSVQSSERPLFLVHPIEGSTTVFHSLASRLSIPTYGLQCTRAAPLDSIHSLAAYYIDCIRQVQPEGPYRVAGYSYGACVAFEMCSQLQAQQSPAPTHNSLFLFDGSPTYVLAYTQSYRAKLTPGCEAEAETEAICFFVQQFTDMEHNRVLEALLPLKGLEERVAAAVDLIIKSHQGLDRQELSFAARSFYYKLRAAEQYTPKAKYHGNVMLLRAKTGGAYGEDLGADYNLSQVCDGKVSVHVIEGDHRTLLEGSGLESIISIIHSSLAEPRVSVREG
Receptor tyrosine-protein kinase erbB-2 (Homo sapiens), sequence (P04626 whole entry): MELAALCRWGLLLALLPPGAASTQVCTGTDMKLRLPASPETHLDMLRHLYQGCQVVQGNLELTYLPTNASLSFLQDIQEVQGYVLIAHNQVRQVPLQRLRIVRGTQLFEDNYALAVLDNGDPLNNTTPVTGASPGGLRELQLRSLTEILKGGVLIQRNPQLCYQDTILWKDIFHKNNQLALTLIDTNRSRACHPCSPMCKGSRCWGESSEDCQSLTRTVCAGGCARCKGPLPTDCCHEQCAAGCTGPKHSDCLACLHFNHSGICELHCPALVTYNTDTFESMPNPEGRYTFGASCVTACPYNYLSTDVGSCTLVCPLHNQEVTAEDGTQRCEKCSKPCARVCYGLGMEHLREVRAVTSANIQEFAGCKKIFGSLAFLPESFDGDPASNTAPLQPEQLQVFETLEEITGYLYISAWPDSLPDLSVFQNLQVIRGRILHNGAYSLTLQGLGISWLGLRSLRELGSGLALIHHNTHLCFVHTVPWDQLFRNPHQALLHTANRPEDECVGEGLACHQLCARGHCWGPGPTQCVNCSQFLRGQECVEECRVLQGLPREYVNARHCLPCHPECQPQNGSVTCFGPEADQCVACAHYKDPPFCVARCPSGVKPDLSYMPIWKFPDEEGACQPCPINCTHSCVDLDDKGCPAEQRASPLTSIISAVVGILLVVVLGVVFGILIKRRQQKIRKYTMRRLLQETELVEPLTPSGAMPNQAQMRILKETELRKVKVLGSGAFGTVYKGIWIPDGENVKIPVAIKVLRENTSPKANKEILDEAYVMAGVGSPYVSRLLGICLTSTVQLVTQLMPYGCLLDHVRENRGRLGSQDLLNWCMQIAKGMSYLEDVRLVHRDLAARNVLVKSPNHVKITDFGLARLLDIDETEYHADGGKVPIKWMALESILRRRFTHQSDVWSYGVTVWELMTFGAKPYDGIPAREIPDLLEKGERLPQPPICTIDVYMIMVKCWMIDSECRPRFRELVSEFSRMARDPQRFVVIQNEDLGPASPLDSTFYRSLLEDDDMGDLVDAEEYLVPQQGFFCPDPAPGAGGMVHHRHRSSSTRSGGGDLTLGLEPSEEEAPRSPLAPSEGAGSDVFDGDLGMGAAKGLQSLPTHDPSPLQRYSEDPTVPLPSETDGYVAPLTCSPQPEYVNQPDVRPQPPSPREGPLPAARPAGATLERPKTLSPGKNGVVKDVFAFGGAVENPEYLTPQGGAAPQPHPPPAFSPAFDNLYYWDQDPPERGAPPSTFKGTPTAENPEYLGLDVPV

| Structure (SMILES) | IC50 (SK-BR-3) | further results |
| --- | --- | --- |
| Cc1cc(OC(=O)c2cc(O)c(O)c(O)c2)ccc1OC(=O)c1cc(O)c(O)c(O)c1 | 23 µM | inhibition [1]: inactive |
| O=C(Oc1ccc(OC(=O)c2cc(O)c(O)c(O)c2)c2c1CCCC2)c1cc(O)c(O)c(O)c1 | 41 µM | inhibition [2]: inactive |
| O=C(O[C@H]1CC[C@H](OC(=O)c2cc(O)c(O)c(O)c2)c2ccccc21)c1cc(O)c(O)c(O)c1 | 42 µM | inhibition [3]: 41% |
| O=C(Oc1ccc2ccccc2c1OC(=O)c1cc(O)c(O)c(O)c1)c1cc(O)c(O)c(O)c1 | 74 µM |  |
| O=C(Oc1ccc2ccc(OC(=O)c3cc(O)c(O)c(O)c3)cc2c1)c1cc(O)c(O)c(O)c1 | 26 µM | inhibition [4]: inactive |
| O=C(Oc1cc2c(c(OC(=O)c3cc(O)c(O)c(O)c3)c1)CCCC2)c1cc(O)c(O)c(O)c1 | 31 µM | inhibition [5]: inactive |
| O=C(Oc1cccc(OC(=O)c2cc(O)c(O)c(O)c2)c1)c1cc(O)c(O)c(O)c1 | 42 µM | inhibition [3]: inactive |
| O=C(Oc1cc2ccccc2cc1OC(=O)c1cc(O)c(O)c(O)c1)c1cc(O)c(O)c(O)c1 | 76 µM | inhibition [6]: 31% |
| O=C(O[C@@H]1CCCC[C@H]1OC(=O)c1cc(O)c(O)c(O)c1)c1cc(O)c(O)c(O)c1 (relative stereo) | > 150 µM |  |
| O=C(Oc1ccccc1OC(=O)c1cc(O)c(O)c(O)c1)c1cc(O)c(O)c(O)c1 | 125 µM |  |
| O=C(Oc1cc(OC(=O)c2cc(O)c(O)c(O)c2)c2ccccc2c1)c1cc(O)c(O)c(O)c1 | 21 µM |  |
| O=C(Oc1ccc(OC(=O)c2cc(O)c(O)c(O)c2)c2ccccc12)c1cc(O)c(O)c(O)c1 | 29 µM |  |
| O=C(Oc1cccc2cccc(OC(=O)c3cc(O)c(O)c(O)c3)c12)c1cc(O)c(O)c(O)c1 | 78 µM | inhibition [7]: inactive |
| O=C(Oc1ccc(OC(=O)c2cc(O)c(O)c(O)c2)c(-c2ccccc2)c1)c1cc(O)c(O)c(O)c1 | 17 µM | inhibition [8]: inactive |
| O=C(Oc1ccc2cc(OC(=O)c3cc(O)c(O)c(O)c3)ccc2c1)c1cc(O)c(O)c(O)c1 | 5 µM | inhibition [9]: inactive |
| COC(=O)c1cc(OC(=O)c2cc(O)c(O)c(O)c2)c2ccccc2c1OC(=O)c1cc(O)c(O)c(O)c1 | 28 µM | inhibition [10]: inactive |
| O=C(Oc1ccc(OC(=O)c2cc(O)c(O)c(O)c2)cc1)c1cc(O)c(O)c(O)c1 | 25 µM | inhibition [11]: inactive |
| O=C(OCCOC(=O)c1cc(O)c(O)c(O)c1)c1cc(O)c(O)c(O)c1 | > 150 µM |  |
| COC(=O)c1cc(OC(=O)c2cc(O)c(O)c(O)c2)ccc1OC(=O)c1cc(O)c(O)c(O)c1 | 36 µM | inhibition [12]: 43% |
| O=C(O[C@@H]1Cc2c(O)cc(O)cc2O[C@@H]1c1cc(O)c(O)c(O)c1)c1cc(O)c(O)c(O)c1 [EPIGALOCATECHIN GALLATE] | 149 µM | inhibition [13]: 18% |
| O=C(Oc1ccc2cccc(OC(=O)c3cc(O)c(O)c(O)c3)c2c1)c1cc(O)c(O)c(O)c1 | 47 µM | inhibition [14]: inactive |
| O=C(O[C@H]1CC[C@@H](OC(=O)c2cc(O)c(O)c(O)c2)c2ccccc21)c1cc(O)c(O)c(O)c1 | 22 µM | inhibition [15]: inactive |
| O=C(Oc1ccc2c(OC(=O)c3cc(O)c(O)c(O)c3)cccc2c1)c1cc(O)c(O)c(O)c1 | 39 µM | inhibition [16]: inactive |
| COc1cc(OC(=O)c2cc(O)c(O)c(O)c2)ccc1OC(=O)c1cc(O)c(O)c(O)c1 | 8 µM | inhibition [17]: inactive |
| O=C(O[C@H]1CCCC[C@H]1OC(=O)c1cc(O)c(O)c(O)c1)c1cc(O)c(O)c(O)c1 | > 150 µM |  |
| O=C(Oc1cccc2c(OC(=O)c3cc(O)c(O)c(O)c3)cccc12)c1cc(O)c(O)c(O)c1 | 26 µM | inhibition [4]: 30% |
